Test results published in ChEMBL document CHEMBL4321879, “Novel Class of Colony-Stimulating Factor 1 Receptor Kinase Inhibitors Based on an o-Aminopyridyl Alkynyl Scaffold as Potential Treatment for Inflammatory Disorders” (J Med Chem, 2020).
Activity calls are given as the source filed them. No cut-off for these calls is given here.

Key:
c-KIT = c-KIT (Homo sapiens, UniProt P10721); assay: Inhibition of recombinant human N-terminal GST-tagged c-KIT (544 to end residues) expressed in baculovirus infected Sf21 insect cells at 10 nM using poly (Glu, Tyr)4:1 as substrate measured after 1 hr by ELISA relative to control; conditions: probe poly (Glu, Tyr)4:1
In short: (§1)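 Recombinant kinase was incubated with compound in reaction buffer containing 5 μM ATP, in wells precoated with poly(Glu,Tyr) 4:1, for 1 h at 37 °C. Phosphorylation was detected by ELISA.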

[1] = molecular target: Platelet-derived growth factor receptor beta (Homo sapiens) (UniProt P09619); assay: Inhibition of recombinant human N-terminal His6-tagged PDGFRbeta (557 to end residues) expressed in baculovirus infected Sf21 insect cells at 10 nM using poly (Glu, Tyr)4:1 as substrate measured after 1 hr by ELISA relative to control
In short: (§2)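 ELISA kinase assay: recombinant kinase added to wells precoated with poly(Glu,Tyr)4:1 and incubated with compound in reaction buffer containing 5 μM ATP, 37 °C for 1 h; wells then washed before antibody detection.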

[2] = MRT (infinity) in Sprague-Dawley rat at 2 mg/kg, iv administered […] by LC-MS/MS analysis; type: ADME, organism-based; conditions: in vivo
In short: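 Male SD rats (200 ± 20 g), fasted 12 h, n = 3; single intravenous dose of 2 mg/kg in DMSO/EtOH/PEG300/saline (5/5/40/50). Femoral vein blood at 15–1440 min; plasma precipitated with methanol containing internal standard, assayed by LC–MS/MS; noncompartmental analysis (MRT = AUMC/AUC, Vss = CL × MRT).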

[3] = molecular target: Insulin-like growth factor 1 receptor (Homo sapiens) (UniProt P08069); assay: Inhibition of recombinant human N-terminal His6-tagged IGF1R (959 to end residues) expressed in baculovirus infected Sf21 insect cells at 100 nM using poly (Glu, Tyr)4:1 as substrate measured after 1 hr by ELISA relative to control; in short: as §2
[4] = molecular target: Platelet-derived growth factor receptor alpha (Homo sapiens) (UniProt P16234); assay: Inhibition of recombinant human N-terminal His6-tagged PDGFRalpha (550 to end residues) expressed in baculovirus infected Sf21 insect cells at 10 nM using poly (Glu, Tyr)4:1 as substrate measured after 1 hr by ELISA relative to control; in short: as §2
Mus musculus = assay: Antiinflammatory activity in BALB/c mouse assessed as reduction in LPS-induced IL6 production at 20 to 40 mg/kg, po pretreated for 4 hrs followed by LPS-stimulation and measured after 3 hrs by ELISA; type: functional, organism-based
In short: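 Female BALB/c mice, 8 weeks old, n = 6 per group, dosed orally at 20 or 40 mg/kg in 0.5% CMC-Na/0.25% Tween-80 4 h before ip LPS 5 mg/kg. Orbital-sinus blood was taken at 1.5 h (TNF-α) and 3 h (IL-6). Serum cytokines measured by ELISA. Mean ± SEM, one-way ANOVA with Dunnett's test.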

[5] = molecular target: T1, Fibroblast growth factor receptor 1 (Homo sapiens, UniProt P11362); assay: Inhibition of recombinant human N-terminal GST-tagged FGFR1 (456 to 765 residues) expressed in baculovirus infected Sf21 insect cells at 1000 nM using poly (Glu, Tyr)4:1 as substrate measured after 1 hr by ELISA relative to control; in short: as §1
[6] = Oral bioavailability in Sprague-Dawley rat at 5 mg/kg administered via gavage by LC-MS/MS analysis; type: ADME, organism-based; conditions: in vivo
In short: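 Male SD rats (n = 3 per route), fasted 12 h; 5 mg/kg oral gavage (DMSO/HPMC 5/95) versus 2 mg/kg iv (DMSO/EtOH/PEG300/saline). Plasma sampled 15–1440 min, LC–MS/MS; F = AUC0–∞(oral)/AUC0–∞(iv) × dose(iv)/dose(oral) × 100%.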

[7] = molecular target: Platelet-derived growth factor receptor alpha (Homo sapiens) (UniProt P16234); assay: Inhibition of recombinant human N-terminal His6-tagged PDGFRalpha (550 to end residues) expressed in baculovirus infected Sf21 insect cells at 100 nM using poly (Glu, Tyr)4:1 as substrate measured after 1 hr by ELISA relative to control; in short: as §2
FLT3 = FLT3 (Homo sapiens, UniProt P36888); assay: Inhibition of recombinant human N-terminal GST-tagged FLT3 (564 to end residues) expressed in Sf21 insect cells at 100 nM using poly (Glu, Tyr)4:1 as substrate measured after 1 hr by ELISA relative to control; conditions: probe poly (Glu, Tyr)4:1; in short: as §1
[8] = molecular target: Vascular endothelial growth factor receptor 3 (Homo sapiens) (UniProt P35916); assay: Inhibition of recombinant VEGFR3 (unknown origin) at 1000 nM using poly (Glu, Tyr)4:1 as substrate measured after 1 hr by ELISA relative to control; in short: as §1
[9] = molecular target: Tyrosine-protein kinase ABL1 (Homo sapiens) (UniProt P00519); assay: Inhibition of recombinant human N-terminal His6-tagged Abl (27 to end residues) expressed in baculovirus infected Sf21 insect cells at 1000 nM using poly (Glu, Tyr)4:1 as substrate measured after 1 hr by ELISA relative to control; in short: as §1
[10] = molecular target: Insulin receptor (Homo sapiens) (UniProt P06213); assay: Inhibition of recombinant human N-terminal His6-tagged IR (1005 to 1310 residues) expressed in baculovirus infected Sf21 insect cells at 100 nM using poly (Glu, Tyr)4:1 as substrate measured after 1 hr by ELISA relative to control; in short: as §2
[11] = molecular target: T1, Fibroblast growth factor receptor 1; assay: Inhibition of recombinant human N-terminal GST-tagged FGFR1 (456 to 765 residues) expressed in baculovirus infected Sf21 insect cells at 100 nM using poly (Glu, Tyr)4:1 as substrate measured after 1 hr by ELISA relative to control; in short: as §1
[12] = molecular target: Fibroblast growth factor receptor 3 (Homo sapiens, UniProt P22607); assay: Inhibition of recombinant human N-terminal His6-tagged FGFR3 (447 to 761 residues) expressed in baculovirus infected Sf21 insect cells using poly (Glu, Tyr)4:1 as substrate measured after 1 hr by ELISA; in short: as §1
[13] = MRT (infinity) in Sprague-Dawley rat at 5 mg/kg, po administered via gavage by LC-MS/MS analysis; type: ADME, organism-based; conditions: in vivo
In short: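 Male SD rats (200 ± 20 g), fasted 12 h, n = 3; oral gavage 5 mg/kg in DMSO/HPMC (5/95). Femoral vein blood at 15–1440 min; plasma precipitated with methanol plus internal standard, LC–MS/MS; noncompartmental analysis, Tmax observed directly, MRT = AUMC/AUC.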

RAW264.7 = assay: Antiinflammatory activity in mouse RAW264.7 cells assessed as reduction in LPS-induced TNFalpha release measured after 24 hrs by ELISA; type: functional, cell-based; conditions: RAW264.7, 24 h
In short: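 RAW264.7 cells in DMEM with 10% FBS and 0.125% DMSO were incubated with compound, then primed with LPS 1 μg/mL for 24 h. Supernatant TNF-α and IL-6 measured by mouse ELISA. IC50 from log(inhibitor) versus normalized response nonlinear fit.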

Chain of Platelet-derived growth factor receptor alpha (Homo sapiens) (P16234 whole entry): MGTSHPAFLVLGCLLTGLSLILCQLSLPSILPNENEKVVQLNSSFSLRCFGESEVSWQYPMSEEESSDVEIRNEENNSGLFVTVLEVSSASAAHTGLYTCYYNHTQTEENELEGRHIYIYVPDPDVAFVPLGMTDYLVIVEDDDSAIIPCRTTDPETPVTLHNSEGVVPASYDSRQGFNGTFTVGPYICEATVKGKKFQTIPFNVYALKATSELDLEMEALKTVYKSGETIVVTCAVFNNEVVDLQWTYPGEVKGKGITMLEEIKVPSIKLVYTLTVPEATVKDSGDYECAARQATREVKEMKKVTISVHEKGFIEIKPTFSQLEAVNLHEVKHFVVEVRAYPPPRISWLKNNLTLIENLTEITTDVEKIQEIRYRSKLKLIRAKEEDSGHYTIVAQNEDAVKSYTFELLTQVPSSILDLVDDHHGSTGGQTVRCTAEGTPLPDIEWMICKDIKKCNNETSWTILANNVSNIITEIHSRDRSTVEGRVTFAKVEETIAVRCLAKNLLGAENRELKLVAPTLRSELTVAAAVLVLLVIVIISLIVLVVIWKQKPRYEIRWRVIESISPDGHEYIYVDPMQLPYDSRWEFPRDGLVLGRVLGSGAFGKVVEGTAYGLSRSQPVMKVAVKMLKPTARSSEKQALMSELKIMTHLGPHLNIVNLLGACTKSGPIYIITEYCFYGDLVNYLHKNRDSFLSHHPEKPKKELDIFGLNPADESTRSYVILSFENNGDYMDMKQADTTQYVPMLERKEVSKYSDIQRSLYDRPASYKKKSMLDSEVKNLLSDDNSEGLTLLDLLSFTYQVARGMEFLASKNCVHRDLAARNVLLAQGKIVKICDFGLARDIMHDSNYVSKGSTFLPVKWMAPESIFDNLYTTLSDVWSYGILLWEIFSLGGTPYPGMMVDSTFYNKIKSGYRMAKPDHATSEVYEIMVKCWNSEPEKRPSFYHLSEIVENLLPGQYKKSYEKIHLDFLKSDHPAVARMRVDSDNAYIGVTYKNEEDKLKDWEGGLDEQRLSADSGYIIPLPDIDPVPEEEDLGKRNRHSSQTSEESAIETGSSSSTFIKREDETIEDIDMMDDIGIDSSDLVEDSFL
T1 sequence (P11362 22-822 limits assumed): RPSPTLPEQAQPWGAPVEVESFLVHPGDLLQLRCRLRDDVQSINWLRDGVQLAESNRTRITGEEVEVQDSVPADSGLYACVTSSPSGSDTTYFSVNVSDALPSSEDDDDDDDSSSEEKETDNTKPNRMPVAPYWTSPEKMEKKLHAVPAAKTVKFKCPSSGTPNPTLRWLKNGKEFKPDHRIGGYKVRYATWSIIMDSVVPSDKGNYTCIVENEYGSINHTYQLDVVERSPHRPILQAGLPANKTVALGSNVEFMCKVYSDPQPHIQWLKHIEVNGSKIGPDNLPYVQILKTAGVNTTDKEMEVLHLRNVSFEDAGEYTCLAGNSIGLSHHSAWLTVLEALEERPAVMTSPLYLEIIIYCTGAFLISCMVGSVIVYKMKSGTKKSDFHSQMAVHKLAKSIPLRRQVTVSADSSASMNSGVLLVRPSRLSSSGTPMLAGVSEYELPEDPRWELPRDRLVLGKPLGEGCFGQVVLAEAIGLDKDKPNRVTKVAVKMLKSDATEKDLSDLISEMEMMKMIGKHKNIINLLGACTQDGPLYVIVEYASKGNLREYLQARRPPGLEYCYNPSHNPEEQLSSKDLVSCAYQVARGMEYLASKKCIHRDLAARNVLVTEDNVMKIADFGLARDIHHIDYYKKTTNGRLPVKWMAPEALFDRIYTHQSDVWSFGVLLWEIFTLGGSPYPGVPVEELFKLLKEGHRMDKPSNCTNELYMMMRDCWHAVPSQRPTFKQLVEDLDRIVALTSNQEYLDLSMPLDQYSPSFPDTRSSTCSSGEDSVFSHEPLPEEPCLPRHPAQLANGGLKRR
Chain of Platelet-derived growth factor receptor beta (Homo sapiens) (P09619 whole entry): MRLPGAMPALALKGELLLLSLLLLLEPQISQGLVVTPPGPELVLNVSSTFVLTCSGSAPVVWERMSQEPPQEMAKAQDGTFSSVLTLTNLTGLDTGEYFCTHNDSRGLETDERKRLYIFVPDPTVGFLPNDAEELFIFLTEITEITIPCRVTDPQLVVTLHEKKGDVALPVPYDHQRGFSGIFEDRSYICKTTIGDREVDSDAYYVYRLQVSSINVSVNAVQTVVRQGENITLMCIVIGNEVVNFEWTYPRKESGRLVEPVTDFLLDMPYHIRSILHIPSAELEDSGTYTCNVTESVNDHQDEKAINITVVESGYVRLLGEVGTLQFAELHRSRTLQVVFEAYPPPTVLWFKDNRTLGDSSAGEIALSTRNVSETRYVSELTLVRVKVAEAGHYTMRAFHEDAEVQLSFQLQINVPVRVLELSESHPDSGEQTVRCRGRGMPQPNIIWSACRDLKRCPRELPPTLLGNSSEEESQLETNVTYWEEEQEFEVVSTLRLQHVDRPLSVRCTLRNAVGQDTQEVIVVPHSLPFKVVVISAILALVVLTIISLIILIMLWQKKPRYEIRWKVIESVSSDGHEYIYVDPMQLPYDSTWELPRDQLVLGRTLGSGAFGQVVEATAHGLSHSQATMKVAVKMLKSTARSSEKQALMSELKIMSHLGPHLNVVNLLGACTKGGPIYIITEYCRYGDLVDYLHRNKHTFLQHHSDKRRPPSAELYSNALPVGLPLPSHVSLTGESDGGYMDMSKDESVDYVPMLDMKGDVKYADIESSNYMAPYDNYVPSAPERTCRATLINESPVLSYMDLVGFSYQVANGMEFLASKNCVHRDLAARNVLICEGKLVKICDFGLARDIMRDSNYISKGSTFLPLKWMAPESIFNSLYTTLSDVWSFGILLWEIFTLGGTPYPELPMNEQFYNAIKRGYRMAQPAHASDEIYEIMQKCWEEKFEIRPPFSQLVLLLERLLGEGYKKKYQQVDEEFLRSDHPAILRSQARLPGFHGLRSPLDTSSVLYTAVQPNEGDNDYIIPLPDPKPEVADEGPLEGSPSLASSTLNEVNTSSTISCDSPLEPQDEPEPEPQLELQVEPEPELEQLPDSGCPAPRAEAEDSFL
Chain of Insulin receptor (Homo sapiens) (P06213 28-758 limits assumed): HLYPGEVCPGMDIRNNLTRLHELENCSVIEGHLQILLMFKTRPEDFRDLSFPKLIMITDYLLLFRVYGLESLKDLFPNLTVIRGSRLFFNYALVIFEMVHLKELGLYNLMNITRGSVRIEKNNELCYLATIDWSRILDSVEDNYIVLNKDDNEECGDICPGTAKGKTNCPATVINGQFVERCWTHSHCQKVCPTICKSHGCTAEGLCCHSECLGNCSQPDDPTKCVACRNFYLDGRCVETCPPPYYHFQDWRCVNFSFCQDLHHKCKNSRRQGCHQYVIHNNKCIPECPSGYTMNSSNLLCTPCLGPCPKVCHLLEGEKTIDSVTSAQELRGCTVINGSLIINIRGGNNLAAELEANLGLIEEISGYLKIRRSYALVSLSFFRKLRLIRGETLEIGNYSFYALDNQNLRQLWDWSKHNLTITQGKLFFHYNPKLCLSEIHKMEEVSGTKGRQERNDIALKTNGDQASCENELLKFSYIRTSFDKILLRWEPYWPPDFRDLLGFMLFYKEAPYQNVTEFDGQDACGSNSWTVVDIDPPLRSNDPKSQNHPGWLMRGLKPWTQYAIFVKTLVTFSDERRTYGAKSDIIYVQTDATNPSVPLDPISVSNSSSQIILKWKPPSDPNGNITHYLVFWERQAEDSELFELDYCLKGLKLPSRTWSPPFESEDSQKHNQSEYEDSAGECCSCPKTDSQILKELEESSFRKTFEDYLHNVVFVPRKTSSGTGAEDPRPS
Chain of Insulin receptor (Homo sapiens) (P06213 763-1382 limits assumed): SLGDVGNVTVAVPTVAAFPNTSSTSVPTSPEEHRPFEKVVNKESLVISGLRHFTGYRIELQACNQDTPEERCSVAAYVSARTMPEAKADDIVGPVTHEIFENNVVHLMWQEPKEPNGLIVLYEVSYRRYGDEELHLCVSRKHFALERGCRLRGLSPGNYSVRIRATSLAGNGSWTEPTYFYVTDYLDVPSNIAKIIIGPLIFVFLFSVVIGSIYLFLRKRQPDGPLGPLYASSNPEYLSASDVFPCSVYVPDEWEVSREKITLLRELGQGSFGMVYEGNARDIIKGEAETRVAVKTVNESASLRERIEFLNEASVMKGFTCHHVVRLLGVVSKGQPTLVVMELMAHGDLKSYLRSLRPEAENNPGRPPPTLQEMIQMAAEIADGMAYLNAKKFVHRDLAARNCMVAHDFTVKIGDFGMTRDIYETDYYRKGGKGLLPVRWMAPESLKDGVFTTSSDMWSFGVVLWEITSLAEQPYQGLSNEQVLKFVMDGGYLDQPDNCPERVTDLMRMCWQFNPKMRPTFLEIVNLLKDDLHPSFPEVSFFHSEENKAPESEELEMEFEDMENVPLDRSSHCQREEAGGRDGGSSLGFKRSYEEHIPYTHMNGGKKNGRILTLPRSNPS

Cc1ccc(C(=O)Nc2ccc(Cl)cc2)cc1C#Cc1cc(-c2cnn(C)c2)cnc1N
inhibition at 1 h, 0.01 µM (c-KIT): 70.4% | inhibition [1]: 14.7% | MRT inf [2]: 2.3 h | inhibition [3]: 0% | inhibition [4]: 54.6% | Activity (Mus musculus): Active | inhibition [5]: 0% | bioavailability [6]: 34.8% | inhibition [7]: 83.9% | inhibition at 1 h, 0.1 µM (FLT3): 0% | inhibition [8]: 100% | inhibition [9]: 98.3% | inhibition [10]: 2.1% | inhibition [11]: 0% | IC50 [12]: > 1000 nM | MRT inf [13]: 5.42 h | IC50 (RAW264.7): 110 nM
